This is an account of results in ChEMBL document CHEMBL3526048, “In vitro metabolism of rivoglitazone, a novel peroxisome proliferator-activated receptor γ agonist, in rat, monkey, and human liver microsomes and freshly isolated hepatocytes” (Drug Metab Dispos, 2011).

The target in series [1] is T1, UDP-glucuronosyltransferase 1A6 (Homo sapiens, UniProt P19224).
T1 sequence (P19224 whole entry): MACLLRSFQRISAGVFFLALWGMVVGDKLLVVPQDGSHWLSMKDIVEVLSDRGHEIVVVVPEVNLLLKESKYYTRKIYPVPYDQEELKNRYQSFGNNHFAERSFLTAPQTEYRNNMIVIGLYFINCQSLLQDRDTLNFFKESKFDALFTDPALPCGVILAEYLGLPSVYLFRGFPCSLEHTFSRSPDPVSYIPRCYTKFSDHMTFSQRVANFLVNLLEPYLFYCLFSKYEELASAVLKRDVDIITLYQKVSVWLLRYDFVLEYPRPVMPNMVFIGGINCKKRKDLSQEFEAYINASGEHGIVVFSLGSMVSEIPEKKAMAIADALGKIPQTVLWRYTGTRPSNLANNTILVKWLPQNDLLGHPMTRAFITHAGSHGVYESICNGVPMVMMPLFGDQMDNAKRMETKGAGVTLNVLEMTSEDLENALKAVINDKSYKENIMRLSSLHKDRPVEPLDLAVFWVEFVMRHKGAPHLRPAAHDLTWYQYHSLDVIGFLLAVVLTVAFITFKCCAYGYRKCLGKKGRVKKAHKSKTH
The series is described as follows: Activity of human UGT1A6 expressed in microsomes isolated from baculovirus infected insect cell assessed as enzyme-mediated (2S,3S,4S,5R,6R)-6-((1-carboxy-2-(4-((6-methoxy-1-methyl-1H-benzo[d]imidazol-2-yl)methoxy)phenyl)ethylthio)carbonylamino)-3,4,5-trihydroxytetrahydro-2H-pyran-2-carboxylic acid formation at 20 uM after 4 hrs by radio-HPLC/LC-MS/MS analysis in presence of UDPGA. The class given is ADME.

Series [2] can be described thus: Drug metabolism in monkey hepatocytes assessed as formation of (2S,3S,4S,5R,6R)-6-((1-carboxy-2-(4-((6-methoxy-1-methyl-1H-benzo[d]imidazol-2-yl)methoxy)phenyl)ethylthio)carbonylamino)-3,4,5-trihydroxytetrahydro-2H-pyran-2-carboxylic acid at 30 uM after 3 hrs by radio-HPLC/LC-MS/MS analysis in presence of UDPGA and UDPGA/SAM. As to conditions: cynomolgus monkey.
Series [3] addresses Cytochrome P450 2C9 (Homo sapiens, UniProt P11712). As to the kind of experiment: Activity of human CYP2C9 expressed in microsomes isolated from baculovirus infected insect cell assessed as enzyme-mediated 5-hydroxy-5-(4-((6-methoxy-1-methyl-1H-benzo[d]imidazol-2-yl)methoxy)benzyl)thiazolidine-2,4-dione formation at 20 uM after 2 hrs by radio-HPLC/LC-MS/MS analysis in presence of NADPH-generating system and NADPH-generating system/SAM. Type of series: ADME.

Series [4] in a line: Drug metabolism in rat hepatocytes assessed as formation of 3-(4-((6-methoxy-1-methyl-1H-benzo[d]imidazol-2-yl)methoxy)phenyl)-2-(methylsulfinyl)propanamide at 30 uM after 3 hrs by radio-HPLC/LC-MS/MS analysis in presence of NADPH-generating system/SAM. The class given is ADME, cell-based, Hepatocyte.
Series [5] has as its target T2, Cytochrome P450 1A2 (Homo sapiens, UniProt P05177).
T2 sequence (P05177 whole entry): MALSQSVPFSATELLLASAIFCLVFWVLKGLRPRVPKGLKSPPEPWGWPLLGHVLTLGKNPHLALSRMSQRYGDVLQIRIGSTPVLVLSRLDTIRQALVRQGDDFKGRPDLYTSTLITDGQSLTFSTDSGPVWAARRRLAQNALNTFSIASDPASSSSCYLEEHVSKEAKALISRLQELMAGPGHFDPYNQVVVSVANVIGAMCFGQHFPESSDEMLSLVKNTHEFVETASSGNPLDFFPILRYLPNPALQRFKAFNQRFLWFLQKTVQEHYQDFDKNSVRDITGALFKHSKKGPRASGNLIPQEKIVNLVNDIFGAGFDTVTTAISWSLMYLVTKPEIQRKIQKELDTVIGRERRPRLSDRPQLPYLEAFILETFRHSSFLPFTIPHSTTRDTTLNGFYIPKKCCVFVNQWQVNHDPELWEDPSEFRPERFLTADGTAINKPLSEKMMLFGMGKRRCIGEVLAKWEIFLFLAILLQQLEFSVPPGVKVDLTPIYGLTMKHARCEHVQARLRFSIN
As to the kind of experiment: Activity of human CYP1A2 expressed in microsomes isolated from baculovirus infected insect cell assessed as enzyme-mediated 2-amino-3-((1-carboxy-2-(4-((6-methoxy-1-methyl-1H-benzo[d]imidazol-2-yl)methoxy)phenyl)ethyl)disulfanyl)propanoic acid formation at 20 uM after 2 hrs by radio-HPLC/LC-MS/MS analysis. The class given is ADME. The procedure, abridged: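 Baculovirus/insect-cell microsomes expressing single human CYPs, 1 mg/ml protein, with 50 mM potassium phosphate (pH 7.4) or 100 mM Tris-HCl (pH 7.5). NADPH-generating system: 2 mM NADP⁺, 20 mM glucose 6-phosphate, 2 units/ml G6PDH, 10 mM MgCl₂. [¹⁴C]rivoglitazone at 20 μM, 2 h at 37°C with shaking. Control used insect-cell control supersomes. Stopped with acetonitrile; supernatant concentrated under nitrogen; metabolites analysed by radio-HPLC, LC-MS and LC-MS/MS.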

Series [6] concerns the target T3, UDP-glucuronosyltransferase 1A8 (Homo sapiens, UniProt Q9HAW9).
T3 sequence (Q9HAW9 whole entry): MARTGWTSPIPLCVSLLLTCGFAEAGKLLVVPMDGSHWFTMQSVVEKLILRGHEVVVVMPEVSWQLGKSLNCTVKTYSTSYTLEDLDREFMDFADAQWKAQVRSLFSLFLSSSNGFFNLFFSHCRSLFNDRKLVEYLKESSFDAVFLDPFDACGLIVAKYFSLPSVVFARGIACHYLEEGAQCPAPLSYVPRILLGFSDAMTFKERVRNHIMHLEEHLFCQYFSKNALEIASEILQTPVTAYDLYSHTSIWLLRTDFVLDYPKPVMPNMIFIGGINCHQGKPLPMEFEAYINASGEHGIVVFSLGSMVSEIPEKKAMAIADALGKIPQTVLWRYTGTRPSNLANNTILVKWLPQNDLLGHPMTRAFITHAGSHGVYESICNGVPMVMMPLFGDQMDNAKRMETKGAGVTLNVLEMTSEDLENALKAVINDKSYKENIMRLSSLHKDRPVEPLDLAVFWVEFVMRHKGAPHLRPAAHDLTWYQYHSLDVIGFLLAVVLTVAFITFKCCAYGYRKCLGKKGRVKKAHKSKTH
As to the kind of experiment: Activity of human UGT1A8 expressed in microsomes isolated from baculovirus infected insect cell assessed as enzyme-mediated (2S,3S,4S,5R,6R)-6-((1-carboxy-2-(4-((6-methoxy-1-methyl-1H-benzo[d]imidazol-2-yl)methoxy)phenyl)ethylthio)carbonylamino)-3,4,5-trihydroxytetrahydro-2H-pyran-2-carboxylic acid formation at 20 uM after 4 hrs by radio-HPLC/LC-MS/MS analysis in presence of UDPGA. Type of series: ADME.

Structures are written as SMILES.

Chain of Cytochrome P450 2C9 (P11712 whole entry): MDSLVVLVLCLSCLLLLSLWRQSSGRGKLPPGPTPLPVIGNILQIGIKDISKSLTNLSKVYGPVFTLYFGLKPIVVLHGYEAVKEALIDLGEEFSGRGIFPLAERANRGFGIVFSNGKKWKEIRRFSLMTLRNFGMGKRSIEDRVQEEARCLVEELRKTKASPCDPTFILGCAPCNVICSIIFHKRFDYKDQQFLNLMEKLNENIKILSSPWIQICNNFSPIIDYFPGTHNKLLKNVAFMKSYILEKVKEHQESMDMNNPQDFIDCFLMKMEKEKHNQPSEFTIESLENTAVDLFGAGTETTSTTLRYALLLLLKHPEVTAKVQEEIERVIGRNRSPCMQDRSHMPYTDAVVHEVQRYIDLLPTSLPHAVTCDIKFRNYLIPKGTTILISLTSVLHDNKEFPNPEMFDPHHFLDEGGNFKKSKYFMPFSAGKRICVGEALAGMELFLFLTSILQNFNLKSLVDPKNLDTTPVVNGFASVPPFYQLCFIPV

As for `COc1ccc2nc(COc3ccc(C[14CH]4SC(=O)NC4=O)cc3)n(C)c2c1.Cl` (racemic), the Drug metabolism entry in series [1] is “metabolite_not_detected”; in series [2], “metabolite_detected”; in series [3] it was “metabolite_detected”; in series [4] it was “metabolite_detected”; in series [5], “metabolite_not_detected”; in series [6] it was “metabolite_not_detected”.
